Results taken from ChEMBL document CHEMBL1139384, “First Cdc7 kinase inhibitors: pyrrolopyridinones as potent and orally active antitumor agents. 2. Lead discovery” (J Med Chem, 2009).
pIC50: −log10 of the molar value.

Columns and labels:
[1] = target: Cell division cycle 7-related protein kinase (Homo sapiens, UniProt O00311); test: Inhibition of human Cdc7 assessed as inhibition of rate of phosphorylation of Mcm2 protein
[2] = system: A2780; test: Antiproliferative activity against human A2780 cells after 72 hrs by luciferase based assay; type: functional, cell-based
[3] = target: Cyclin-dependent kinase 9 (Homo sapiens, UniProt P50750); test: Inhibition of CDK9
[4] = Cmax in nu/nu mouse at 10 mg/kg, po administered as single dose; type: ADME, organism-based; set-up: dose 10 mg/kg, route oral; settings: in vivo
Procedure, shortened: (§1)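 Single iv or oral dose in 5% dextrose to overnight-fasted animals. Nu/Nu mice: males, 3 per route, saphenous bleeds to 24 h. Han-Wistar rats: males, 3 per route, jugular bleeds to 24 h. Beagle dogs: 2 per sex, iv and po crossover 2 weeks apart, jugular bleeds to 48 h. Plasma by LC/MS/MS; noncompartmental parameters, AUC by linear trapezoid with extrapolation.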

[5] = Tmax in nu/nu mouse at 10 mg/kg, po administered as single dose; type: ADME, organism-based; set-up: dose 10 mg/kg, route oral; settings: in vivo
Procedure, shortened: (§2)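 Overnight-fasted male Nu/Nu mice got a single 10 mg/kg dose in 5% dextrose, iv or po, three mice per route. Saphenous blood was drawn at 0.083 (iv) or 0.25 (po), 0.5, 1, 6 and 24 h. Plasma was assayed by LC/MS/MS and analysed noncompartmentally. Tmax is the observed peak time, Vss = CL·MRT, and F is the ratio of dose-normalized AUC∞ po/iv.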

[6] = Oral bioavailability in nu/nu mouse at 10 mg/kg administered as single dose; type: ADME, organism-based; settings: in vivo; procedure, shortened: as §2
[7] = Half life in nu/nu mouse at 10 mg/kg, po administered as single dose; type: ADME, organism-based; set-up: dose 10 mg/kg, route oral; settings: in vivo; procedure, shortened: as §1
[8] = Half life in nu/nu mouse at 10 mg/kg, iv administered as single dose; type: ADME, organism-based; set-up: dose 10 mg/kg, route intravenous; settings: in vivo; procedure, shortened: as §1
[9] = AUC (0 to infinity) in nu/nu mouse at 10 mg/kg, iv administered as single dose; type: ADME, organism-based; set-up: dose 10 mg/kg, route intravenous, time infinity; settings: plasma; procedure, shortened: as §1
[10] = Cmax in nu/nu mouse at 10 mg/kg, iv administered as single dose; type: ADME, organism-based; set-up: dose 10 mg/kg, route intravenous; settings: in vivo; procedure, shortened: as §1
[11] = Volume of distribution at steady state in nu/nu mouse at 10 mg/kg, iv administered as single dose; type: ADME, organism-based; set-up: dose 10 mg/kg, route intravenous; settings: in vivo, read-out: Vdss; procedure, shortened: as §2
[12] = Clearance in nu/nu mouse at 10 mg/kg, iv administered as single dose; type: ADME, organism-based; set-up: dose 10 mg/kg, route intravenous; settings: in vivo; procedure, shortened: as §1
[13] = Solubility in pH 7.0 buffer
[14] = Metabolic stability in human hepatocytes expressing CYP3A4 assessed as drug remaining after 1 hr; type: ADME, cell-based, Hepatocyte; settings: read-out: Stability
[15] = AUC (0 to infinity) in nu/nu mouse at 10 mg/kg, po administered as single dose; type: ADME, organism-based; set-up: time infinity, dose 10 mg/kg, route oral; settings: plasma; procedure, shortened: as §1
[16] = system: OPM-2; test: Antiproliferative activity against human OPM2 cells after 72 hrs by luciferase based assay; type: functional, cell-based; settings: OPM-2, 72 h
Procedure, shortened: (§3)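 Cells seeded at 2500–5000/well in complete medium (RPMI1640, McCoy's or DMEM with 10% FCS, by line); compound added after 24 h, 72 h at 37 °C, 5% CO2.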

[17] = system: MCF7; test: Antiproliferative activity against human MCF7 cells after 72 hrs by luciferase based assay; type: functional, cell-based; settings: MCF7, 72 h
[18] = Antiproliferative activity against human NCI-H929 cells after 72 hrs by luciferase based assay; type: functional, cell-based; settings: NCI-H929, 72 h; procedure, shortened: as §3
[19] = system: NHDF; test: Antiproliferative activity against human NHDF cells after 72 hrs by luciferase based assay; type: cell-based
[20] = system: HT-29; test: Antiproliferative activity against human HT-29 cells after 72 hrs by luciferase based assay; type: functional, cell-based; settings: HT-29, 72 h; procedure, shortened: as §3
[21] = system: L-363; test: Antiproliferative activity against human L363 cells after 72 hrs by luciferase based assay; type: functional, cell-based; settings: L-363, 72 h; procedure, shortened: as §3
[22] = Antiproliferative activity against human […] cells after 72 hrs by luciferase based assay; type: functional, cell-based; procedure, shortened: as §3
[23] = system: Rattus norvegicus; test: Antitumor activity against DMBA-induced mammary carcinoma in CD OFA rat assessed as duration of tumor stabilization maintenance at 20 mg/kg, po administered for 10 days; type: functional
Procedure, shortened: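 DMBA tumors induced in female CD OFA rats by single intragastric 20 mg DMBA in sesame oil; after about 50 days, rats with a mammary tumor of at least 1 cm given 20 mg/kg orally twice daily for 10 days in glucose solution, or vehicle; 10 per group; tumor volume by Vernier calipers.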

[24] = system: COLO 205; test: Antiproliferative activity against human COLO205 cells after 72 hrs by luciferase based assay; type: functional, cell-based; settings: COLO 205, 72 h
[25] = system: SW48; test: Antiproliferative activity against human SW48 cells after 72 hrs by luciferase based assay; type: functional, cell-based; settings: SW48, 72 h; procedure, shortened: as §3
[26] = Antiproliferative activity against human SW403 cells after 72 hrs by luciferase based assay; type: functional, cell-based; settings: SW-403, 72 h; procedure, shortened: as §3
[27] = system: A2780; test: Antitumor activity against human A2780 cells xenografted in CDI nu/nu mouse assessed as tumor growth inhibition at 60 mg/kg, po administered for 10 days; type: functional; settings: A2780, 240 h, read-out: TGI
[28] = Apparent permeability by PAMPA method; type: ADME; settings: read-out: permeability

Cyclin-dependent kinase 9, sequence (P50750 whole entry): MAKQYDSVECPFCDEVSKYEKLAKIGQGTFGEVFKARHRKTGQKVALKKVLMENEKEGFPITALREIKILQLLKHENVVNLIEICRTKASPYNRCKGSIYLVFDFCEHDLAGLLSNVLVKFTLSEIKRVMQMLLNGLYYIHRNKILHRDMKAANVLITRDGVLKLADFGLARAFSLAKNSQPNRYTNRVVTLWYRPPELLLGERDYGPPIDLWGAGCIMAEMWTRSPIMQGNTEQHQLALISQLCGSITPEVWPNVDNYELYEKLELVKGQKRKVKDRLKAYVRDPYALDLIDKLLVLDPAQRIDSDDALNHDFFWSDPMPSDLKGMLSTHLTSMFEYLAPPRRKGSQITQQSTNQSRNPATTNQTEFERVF
Cell division cycle 7-related protein kinase, sequence (O00311 whole entry): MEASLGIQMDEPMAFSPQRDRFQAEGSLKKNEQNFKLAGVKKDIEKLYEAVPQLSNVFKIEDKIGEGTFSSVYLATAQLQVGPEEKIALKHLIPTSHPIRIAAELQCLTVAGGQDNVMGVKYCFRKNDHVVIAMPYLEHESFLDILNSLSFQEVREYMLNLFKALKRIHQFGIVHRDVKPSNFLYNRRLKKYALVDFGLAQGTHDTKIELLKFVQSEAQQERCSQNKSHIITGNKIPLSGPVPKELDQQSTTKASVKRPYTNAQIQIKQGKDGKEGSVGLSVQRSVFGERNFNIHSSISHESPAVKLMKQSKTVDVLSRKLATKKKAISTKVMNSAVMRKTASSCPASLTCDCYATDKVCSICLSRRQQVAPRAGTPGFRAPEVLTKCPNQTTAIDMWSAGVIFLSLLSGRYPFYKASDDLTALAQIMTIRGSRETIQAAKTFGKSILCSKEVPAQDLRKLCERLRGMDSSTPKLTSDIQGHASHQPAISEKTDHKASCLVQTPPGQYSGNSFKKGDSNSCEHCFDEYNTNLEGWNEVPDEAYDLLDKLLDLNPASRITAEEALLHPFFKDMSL

Row | Structure (SMILES) | pIC50 [1] | pIC50 ([2]; Homo sapiens, A2780, 72 h) | pIC50 [3] | other results
1 | O=C1NCC(CCF)c2[nH]c(-c3ccncc3)cc21 (stereo not drawn) | 8.70 | 6.22 |  | 
2 | CC(C)CC1Cc2[nH]c(-c3ccncc3)cc2C(=O)N1 (stereo not drawn) | 8.52 | 6.10 |  | 
3 | CCC1CNC(=O)c2cc(-c3ccnc(N)n3)[nH]c21 (stereo in doubt; 86-2) | 8.30 | 6.40 | 7.77 | 
4 | O=C1NCC(C2CCC2)c2[nH]c(-c3ccncc3)cc21 (stereo not drawn) | 8.52 | 6.30 |  | 
5 | CCC1(CC)CNC(=O)c2cc(-c3ccncc3)[nH]c21 | 8.22 | 6.70 |  | 
6 | CCC1CNC(=O)c2cc(-c3ccnc(N)n3)[nH]c21 (stereo in doubt; 86) | 8.30 |  |  | 
7 | Nc1nccc(-c2cc3c([nH]2)C(CCCO)CNC3=O)n1 (stereo not drawn) | 7.92 | 5.22 |  | 
8 | Nc1nccc(-c2cc3c([nH]2)C(CCC(F)(F)F)CNC3=O)n1 (stereo in doubt; 93-1) | 7.92 |  | 6.66 | pIC50 ([2]; a2780): 6.00
9 | CC1Cc2[nH]c(-c3ccncc3)cc2C(=O)N1 (stereo not drawn) | 7.89 | 5.62 |  | 
10 | O=C1NC(C2CC2)Cc2[nH]c(-c3ccncc3)cc21 (stereo not drawn) | 8.30 | 5.89 |  | 
11 | CC(C)C1CNC(=O)c2cc(-c3ccnc(N)n3)[nH]c21 (stereo in doubt; 87-1) | 7.89 |  | 7.51 | pIC50 ([2]; a2780): 6.00
12 | O=C1NCC(c2ccccc2)c2[nH]c(-c3ccncc3)cc21 (stereo not drawn) | 7.70 | 5.40 |  | 
13 | Nc1nccc(-c2cc3c([nH]2)C(C2CCC2)CNC3=O)n1 (stereo in doubt; 88-2) | 8.70 |  | 7.02 | pIC50 ([2]; a2780): 6.70
14 | CC1(C)Cc2[nH]c(-c3ccncc3)cc2C(=O)N1 | 7.49 | 5.92 |  | 
15 | CCC1CNC(=O)c2cc(-c3ccnc(N)n3)[nH]c21 (stereo in doubt; 86-1) | 8.40 |  | 7.14 | Cmax [4]: 2.7 µM; Tmax [5]: 20.4 min; bioavailability [6]: 74%; half-life [7]: 78 min; half-life [8]: 12 min; AUC(0-inf) [9]: 4.9 µM·h; Cmax [10]: 12.6 µM; Vd [11]: 1.5 L/kg; clearance [12]: 125 mL/min/kg; solubility [13]: > 225 µM; remaining at 1 h [14]: 99%; AUC(0-inf) [15]: 3.6 µM·h
16 | CCC1(CC)CNC(=O)c2cc(-c3ccnc(N)n3)[nH]c21 | 8.30 | 6.70 |  | 
17 | O=C1NCCc2[nH]c(-c3ccncc3)cc21 |  | 5.96 |  | pIC50 [16]: 5.35; pIC50 [17]: 5.89; pIC50 [18]: 5.74; pIC50 [19]: 5.80; pIC50 [20]: 5.30; pIC50 [21]: 5.80; pIC50 [22]: 6.00; Activity [23]: 25 days; pIC50 [24]: 5.82; pIC50 [25]: 5.92; pIC50 [26]: 6.00; inhibition in vivo at 60 mg/kg [27]: 50%; Papp [28]: 1.84 ×10⁻⁶ cm/s
18 | Nc1nccc(-c2cc3c([nH]2)C(CCCOCc2ccccc2)CNC3=O)n1 (stereo not drawn) | 7.62 | 5.70 |  | 
19 | CC(C)C1CNC(=O)c2cc(-c3ccnc(N)n3)[nH]c21 (stereo in doubt; 87-2) | 9.00 |  | 7.14 | pIC50 ([2]; a2780): 6.22
20 | O=C1N[C@@H](COCc2ccccc2)Cc2[nH]c(-c3ccncc3)cc21 | 7.36 | 5.32 |  | 
21 | Nc1nccc(-c2cc3c([nH]2)[C@H](CCF)CNC3=O)n1 | 8.30 | 6.00 | 7.02 | 
22 | Nc1nccc(-c2cc3c([nH]2)C(c2ccccc2)CNC3=O)n1 (stereo not drawn) | 7.72 | 5.52 |  | 
